In ChEMBL document CHEMBL1128473, “[(Biaryloxy)alkyl]isoxazoles: picornavirus inhibitors” (J Med Chem, 1995):
In brackets after ≈: the same amount, converted by molar mass.

How the values were obtained:
Human rhinovirus sp. [1] = assay: Concentration inhibiting 50% of the serotypes tested to 50% of the viral concentration of untreated controls following 72 hr of exposure; assay type: functional
Method in brief: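 Tissue culture infectious dose (TCID50) assay against a panel of 10 human rhinovirus serotypes. For each serotype, the viral concentration was compared with untreated controls after 72 h of compound exposure. MIC50 is the compound concentration at which half of the serotypes tested are reduced to 50% of the untreated-control viral concentration.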

[2] = Metabolic stability expressed as half life values was monitored in vitro liver microsomal assay.; assay type: ADME, Microsome; settings: liver microsomes
Human rhinovirus sp. [3] = assay: Minimum inhibitory concentration on HRV serotype 9; assay type: functional
Method in brief: (§1)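 Tested in a tissue culture infectious dose (TCID50) assay with 72 h compound exposure. Activity is read as the concentration that holds virus to 50% of the titer of untreated controls.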

Human rhinovirus sp. [4] = assay: Minimum inhibitory concentration on HRV serotype 68; assay type: functional
Human rhinovirus sp. [5] = assay: Minimum inhibitory concentration on HRV serotype 35; assay type: functional
Human rhinovirus sp. [6] = assay: Minimum inhibitory concentration on HRV serotype 56; assay type: functional
Human rhinovirus sp. [7] = assay: Minimum inhibitory concentration on HRV serotype 21; assay type: functional
Human rhinovirus sp. [8] = assay: Minimum inhibitory concentration on HRV serotype 67; assay type: functional
Human rhinovirus sp. [9] = assay: Minimum inhibitory concentration on HRV serotype 16; assay type: functional
Human rhinovirus sp. [10] = assay: Minimum inhibitory concentration on HRV serotype 82; assay type: functional; method in brief: as §1
Human rhinovirus sp. [11] = assay: Minimum inhibitory concentration on HRV serotype 24; assay type: functional
Human rhinovirus sp. [12] = assay: Minimum inhibitory concentration on HRV serotype 90; assay type: functional; method in brief: as §1
Human rhinovirus sp. [13] = assay: Minimum inhibitory concentration on HRV serotype 83; assay type: functional; method in brief: as §1
Human rhinovirus sp. [14] = assay: Minimum inhibitory concentration on HRV serotype 1B; assay type: functional
Human rhinovirus sp. [15] = assay: Minimum inhibitory concentration on HRV serotype 38; assay type: functional
Human rhinovirus sp. [16] = assay: Minimum inhibitory concentration on HRV serotype 46; assay type: functional
Human rhinovirus sp. [17] = assay: Minimum inhibitory concentration on HRV serotype 81; assay type: functional; method in brief: as §1
Human rhinovirus sp. [18] = assay: Minimum inhibitory concentration on HRV serotype 32; assay type: functional
Human rhinovirus sp. [19] = assay: Minimum inhibitory concentration on HRV serotype 33; assay type: functional
Human rhinovirus sp. [20] = assay: Minimum inhibitory concentration on HRV serotype 57; assay type: functional
Human rhinovirus sp. [21] = assay: Minimum inhibitory concentration on HRV serotype 30; assay type: functional
Human rhinovirus sp. [22] = assay: Minimum inhibitory concentration on HRV serotype 75; assay type: functional
Human rhinovirus sp. [23] = assay: Minimum inhibitory concentration on HRV serotype 92; assay type: functional; method in brief: as §1
Human rhinovirus sp. [24] = assay: Minimum inhibitory concentration on HRV serotype 58; assay type: functional
Human rhinovirus sp. [25] = assay: Minimum inhibitory concentration on HRV serotype 47; assay type: functional
Human rhinovirus sp. [26] = assay: Minimum inhibitory concentration on HRV serotype 61; assay type: functional
Human rhinovirus sp. [27] = assay: Minimum inhibitory concentration on HRV serotype 23; assay type: functional
Human rhinovirus sp. [28] = assay: Minimum inhibitory concentration on HRV serotype 73; assay type: functional
Human rhinovirus sp. [29] = assay: Minimum inhibitory concentration on HRV serotype 64; assay type: functional
Human rhinovirus sp. [30] = assay: Minimum inhibitory concentration on HRV serotype 79; assay type: functional; method in brief: as §1
Human rhinovirus sp. [31] = assay: Minimum inhibitory concentration on HRV serotype 34; assay type: functional
Human rhinovirus sp. [32] = assay: Minimum inhibitory concentration on HRV serotype 22; assay type: functional
Human rhinovirus sp. [33] = assay: Minimum inhibitory concentration on HRV serotype 28; assay type: functional
Human rhinovirus sp. [34] = assay: Minimum inhibitory concentration on HRV serotype 71; assay type: functional
Human rhinovirus sp. [35] = assay: Minimum inhibitory concentration on HRV serotype 51; assay type: functional
Human rhinovirus sp. [36] = assay: Minimum inhibitory concentration on HRV serotype 20; assay type: functional
Human rhinovirus sp. [37] = assay: Minimum inhibitory concentration on HRV serotype 40; assay type: functional
Human rhinovirus sp. [38] = assay: Minimum inhibitory concentration on HRV serotype 80; assay type: functional; method in brief: as §1
Human rhinovirus sp. [39] = assay: Minimum inhibitory concentration on HRV serotype 11; assay type: functional
Human rhinovirus sp. [40] = assay: Minimum inhibitory concentration on HRV serotype 44; assay type: functional
Human rhinovirus sp. [41] = assay: Minimum inhibitory concentration on HRV serotype 76; assay type: functional; method in brief: as §1
Human rhinovirus sp. [42] = assay: Minimum inhibitory concentration on HRV serotype 55; assay type: functional
Human rhinovirus sp. [43] = assay: Minimum inhibitory concentration on HRV serotype 63; assay type: functional
Human rhinovirus sp. [44] = assay: Minimum inhibitory concentration on HRV serotype 88; assay type: functional; method in brief: as §1
Human rhinovirus sp. [45] = assay: Minimum inhibitory concentration on HRV serotype T39; assay type: functional; method in brief: as §1
Human rhinovirus sp. [46] = assay: Minimum inhibitory concentration on HRV serotype 89; assay type: functional; method in brief: as §1
Human rhinovirus sp. [47] = assay: Minimum inhibitory concentration on HRV serotype 49; assay type: functional
Human rhinovirus sp. [48] = assay: Minimum inhibitory concentration on HRV serotype 96; assay type: functional; method in brief: as §1
Human rhinovirus sp. [49] = assay: Minimum inhibitory concentration on HRV serotype 84; assay type: functional; method in brief: as §1
Human rhinovirus sp. [50] = assay: Minimum inhibitory concentration on HRV serotype 15; assay type: functional
Human rhinovirus sp. [51] = assay: Minimum inhibitory concentration on HRV serotype 36; assay type: functional
Human rhinovirus sp. [52] = assay: Minimum inhibitory concentration on HRV serotype 7; assay type: functional
Human rhinovirus sp. [53] = assay: Minimum inhibitory concentration on HRV serotype 2; assay type: functional
Human rhinovirus sp. [54] = assay: Minimum inhibitory concentration on HRV serotype 25; assay type: functional
Human rhinovirus sp. [55] = assay: Minimum inhibitory concentration on HRV serotype 100; assay type: functional
Human rhinovirus sp. [56] = assay: Minimum inhibitory concentration on HRV serotype 78; assay type: functional; method in brief: as §1
Human rhinovirus sp. [57] = assay: Minimum inhibitory concentration on HRV serotype 66; assay type: functional
Human rhinovirus sp. [58] = assay: Minimum inhibitory concentration on HRV serotype 19; assay type: functional
Human rhinovirus sp. [59] = assay: Minimum inhibitory concentration on HRV serotype 43; assay type: functional
Human rhinovirus sp. [60] = assay: Minimum inhibitory concentration on HRV serotype 62; assay type: functional
Human rhinovirus sp. [61] = assay: Minimum inhibitory concentration on HRV serotype 39; assay type: functional
Human rhinovirus sp. [62] = assay: Minimum inhibitory concentration on HRV serotype 53; assay type: functional
Human rhinovirus sp. [63] = assay: Minimum inhibitory concentration on HRV serotype 29; assay type: functional
Human rhinovirus sp. [64] = assay: Minimum inhibitory concentration on HRV serotype 85; assay type: functional; method in brief: as §1
Human rhinovirus sp. [65] = assay: Minimum inhibitory concentration on HRV serotype 1A; assay type: functional
Human rhinovirus sp. [66] = assay: Minimum inhibitory concentration on HRV serotype 50; assay type: functional

Cc1cc(CCCOc2c(C)cc(-c3ccccc3F)cc2C)on1
MIC50 (Human rhinovirus sp. [1]): 0.11 µM (≈ 0.0373 µg/mL)

COc1cccc(-c2cc(C)c(OCCCc3cc(C)no3)c(C)c2)c1
MIC50 (Human rhinovirus sp. [1]): 0.23 µM (≈ 0.0808 µg/mL)

Cc1cc(CCCOc2c(C)cc(-c3cccc(O)c3)cc2C)on1
MIC50 (Human rhinovirus sp. [1]): 0.44 µM (≈ 0.148 µg/mL)

Cc1cc(CCCOc2c(C)cc(-c3cccc(CO)c3)cc2C)on1
MIC50 (Human rhinovirus sp. [1]): 0.23 µM (≈ 0.0808 µg/mL)

Cc1ccc(-c2cc(C)c(OCCCc3cc(C)no3)c(C)c2)cc1
half-life [2]: > 3.33 h
MIC50 (Human rhinovirus sp. [1]): 0.12 µM (≈ 0.0403 µg/mL)

Cc1cc(CCCCCOc2c(Cl)cc(C3=NCCO3)cc2Cl)on1 [WIN-54954]
MIC (Human rhinovirus sp. [3]): 0.187 µg/mL (≈ 0.488 µM)
MIC (Human rhinovirus sp. [4]): 0.032 µg/mL (≈ 0.0835 µM)
MIC (Human rhinovirus sp. [5]): 0.036 µg/mL (≈ 0.0939 µM)
MIC (Human rhinovirus sp. [6]): 0.099 µg/mL (≈ 0.258 µM)
MIC (Human rhinovirus sp. [7]): 0.031 µg/mL (≈ 0.0809 µM)
MIC (Human rhinovirus sp. [8]): 0.169 µg/mL (≈ 0.441 µM)
MIC (Human rhinovirus sp. [9]): 0.639 µg/mL (≈ 1.67 µM)
MIC (Human rhinovirus sp. [10]): 0.245 µg/mL (≈ 0.639 µM)
MIC (Human rhinovirus sp. [11]): 0.175 µg/mL (≈ 0.457 µM)
MIC (Human rhinovirus sp. [12]): 0.191 µg/mL (≈ 0.498 µM)
MIC (Human rhinovirus sp. [13]): 0.018 µg/mL (≈ 0.047 µM)
MIC (Human rhinovirus sp. [14]): 0.105 µg/mL (≈ 0.274 µM)
MIC (Human rhinovirus sp. [15]): 0.078 µg/mL (≈ 0.204 µM)
MIC (Human rhinovirus sp. [16]): 0.143 µg/mL (≈ 0.373 µM)
MIC (Human rhinovirus sp. [17]): 0.416 µg/mL (≈ 1.09 µM)
MIC (Human rhinovirus sp. [18]): 0.269 µg/mL (≈ 0.702 µM)
MIC (Human rhinovirus sp. [19]): 0.107 µg/mL (≈ 0.279 µM)
MIC (Human rhinovirus sp. [20]): 0.156 µg/mL (≈ 0.407 µM)
MIC (Human rhinovirus sp. [21]): 0.156 µg/mL (≈ 0.407 µM)
MIC (Human rhinovirus sp. [22]): 0.157 µg/mL (≈ 0.41 µM)
MIC (Human rhinovirus sp. [23]): 0.002 µg/mL (≈ 0.00522 µM)
MIC (Human rhinovirus sp. [24]): 0.028 µg/mL (≈ 0.0731 µM)
MIC (Human rhinovirus sp. [25]): 0.015 µg/mL (≈ 0.0391 µM)
MIC (Human rhinovirus sp. [26]): 0.127 µg/mL (≈ 0.331 µM)
MIC (Human rhinovirus sp. [27]): 0.451 µg/mL (≈ 1.18 µM)
MIC (Human rhinovirus sp. [28]): 0.242 µg/mL (≈ 0.631 µM)
MIC (Human rhinovirus sp. [29]): 0.497 µg/mL (≈ 1.3 µM)
MIC (Human rhinovirus sp. [30]): 0.028 µg/mL (≈ 0.0731 µM)
MIC (Human rhinovirus sp. [31]): 0.072 µg/mL (≈ 0.188 µM)
MIC (Human rhinovirus sp. [32]): 0.027 µg/mL (≈ 0.0704 µM)
MIC (Human rhinovirus sp. [33]): 0.116 µg/mL (≈ 0.303 µM)
MIC (Human rhinovirus sp. [34]): 0.018 µg/mL (≈ 0.047 µM)
MIC (Human rhinovirus sp. [35]): 0.033 µg/mL (≈ 0.0861 µM)
MIC (Human rhinovirus sp. [36]): 0.037 µg/mL (≈ 0.0965 µM)
MIC (Human rhinovirus sp. [37]): 0.053 µg/mL (≈ 0.138 µM)
MIC (Human rhinovirus sp. [38]): 0.124 µg/mL (≈ 0.324 µM)
MIC50 (Human rhinovirus sp. [1]): 0.78 µM (≈ 0.299 µg/mL)
MIC (Human rhinovirus sp. [39]): 0.102 µg/mL (≈ 0.266 µM)
MIC (Human rhinovirus sp. [40]): 0.119 µg/mL (≈ 0.31 µM)
MIC (Human rhinovirus sp. [41]): 0.102 µg/mL (≈ 0.266 µM)
MIC (Human rhinovirus sp. [42]): 0.02 µg/mL (≈ 0.0522 µM)
MIC (Human rhinovirus sp. [43]): 0.101 µg/mL (≈ 0.264 µM)
MIC (Human rhinovirus sp. [44]): 0.084 µg/mL (≈ 0.219 µM)
MIC (Human rhinovirus sp. [45]): 0.299 µg/mL (≈ 0.78 µM)
MIC (Human rhinovirus sp. [46]): 0.034 µg/mL (≈ 0.0887 µM)
MIC (Human rhinovirus sp. [47]): 0.16 µg/mL (≈ 0.417 µM)
MIC (Human rhinovirus sp. [48]): 0.091 µg/mL (≈ 0.237 µM)
MIC (Human rhinovirus sp. [49]): > 3 µg/mL
MIC (Human rhinovirus sp. [50]): 0.49 µg/mL (≈ 1.28 µM)
MIC (Human rhinovirus sp. [51]): 0.073 µg/mL (≈ 0.19 µM)
MIC (Human rhinovirus sp. [52]): 0.035 µg/mL (≈ 0.0913 µM)
MIC (Human rhinovirus sp. [53]): 0.058 µg/mL (≈ 0.151 µM)
MIC (Human rhinovirus sp. [54]): 0.072 µg/mL (≈ 0.188 µM)
MIC (Human rhinovirus sp. [55]): 0.025 µg/mL (≈ 0.0652 µM)
MIC (Human rhinovirus sp. [56]): 0.081 µg/mL (≈ 0.211 µM)
MIC (Human rhinovirus sp. [57]): 0.069 µg/mL (≈ 0.18 µM)
MIC (Human rhinovirus sp. [58]): 0.178 µg/mL (≈ 0.464 µM)
MIC (Human rhinovirus sp. [59]): 0.283 µg/mL (≈ 0.738 µM)
MIC (Human rhinovirus sp. [60]): 0.115 µg/mL (≈ 0.3 µM)
MIC (Human rhinovirus sp. [61]): 0.347 µg/mL (≈ 0.905 µM)
MIC (Human rhinovirus sp. [62]): 0.355 µg/mL (≈ 0.926 µM)
MIC (Human rhinovirus sp. [63]): 0.295 µg/mL (≈ 0.77 µM)
MIC (Human rhinovirus sp. [64]): 0.043 µg/mL (≈ 0.112 µM)
MIC (Human rhinovirus sp. [65]): 0.419 µg/mL (≈ 1.09 µM)
MIC (Human rhinovirus sp. [66]): 0.47 µg/mL (≈ 1.23 µM)
